Source: PubChem (Johns Hopkins Ion Channel Center)
Compounds with a hit are over-represented: about 3.5% of the library has one in this group of screens.
MrgX1 ag = activates human MrgX1 receptor signaling | Q96LB2 | MrgX1-HEK293 cells, Fluo-4 calcium fluorescence, agonist mode; stronger effect = higher value | B-score at 10 µM | hit rate 0.44% among 310,000 | AID 588627;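 active = calcium response B-score plate-corrected fluorescence ratio at least 3 library SD, with starting fluorescence B-score inside 5 SD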
Target sequence (Q96LB2 whole entry, looked up): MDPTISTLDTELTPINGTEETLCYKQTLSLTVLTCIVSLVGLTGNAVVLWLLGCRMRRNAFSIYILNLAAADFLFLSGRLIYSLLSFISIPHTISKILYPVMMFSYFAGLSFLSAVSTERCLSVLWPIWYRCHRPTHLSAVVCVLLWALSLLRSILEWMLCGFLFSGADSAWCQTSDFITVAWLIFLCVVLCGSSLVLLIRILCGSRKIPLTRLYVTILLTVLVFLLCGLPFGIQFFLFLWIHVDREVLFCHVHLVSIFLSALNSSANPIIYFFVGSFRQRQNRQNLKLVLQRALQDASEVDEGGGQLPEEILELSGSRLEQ
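System – MrgX1-expressing HEK293 cells · Incubation – cells plated overnight, dye loaded 0.5 h 37 °C, 0.5 h room temperature · Technique – kinetic Fluo-4 NW fluorescence of intracellular calcium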
MrgX1 allo act = human MrgX1 positive allosteric modulation, primary screen | MrgX1-HEK293, Fluo-4 calcium flux, FDSS; stronger effect = higher value | B-score at 10 µM | hit rate 0.63% among 310,000;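 active = plate-corrected calcium response at least 3 library SD above typical, normal starting fluorescence, not activating the receptor alone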;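 note: compound read alongside a low EC10 to EC30 dose of BAM8-22 agonist; peak minus trough fluorescence over baseline measured at the second addition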
MrgX1 antag = antagonists of human MrgX1 receptor | hit rate 1.3% among 310,000 | MRGX1-HEK293 calcium flux, Fluo-4, BAM8-22 antagonism; stronger effect = lower value | AID 588676 | B-score at 10 µM | Q96LB2;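 active = calcium-response B-score plate-corrected more than 3 library SD below zero, starting fluorescence within 5 deviations, no agonist response on first addition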;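 note: peak minus trough fluorescence over baseline after final BAM8-22 challenge near maximal dose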
RGS4 act = RGS4 potentiation or activation. HEK293 M3R/inducible RGS4, carbachol calcium flux Fluo4; stronger effect = lower value. B-score at 10 µM. hit rate 0.92% among 310,000. AID 463111;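 active = B-score of the integrated calcium signal more than 4 SD below the library mean, with starting fluorescence not abnormally high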;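 note: negative B-score means reduced calcium response which marks RGS4 activation or potentiation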
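Also added: carbachol at ECmax as muscarinic agonist stimulus; Assay system: HEK293 cells with stable M3R and inducible RGS4; Timing: overnight RGS4 induction, 30 min dye load 37 °C, 20 min compound RT; Measured by: Fluo4-AM (2 µM) calcium-flux fluorescence, kinetic read.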
RGS4 block = inhibitors of human RGS4 | P49798 | HEK293 M3R/RGS4 inducible, Fluo-4 calcium flux; stronger effect = higher value; triggered by carbachol at its EC20 | B-score at 10 µM | hit rate 0.45% among 310,000;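 active = B-score, a plate-corrected calcium signal, over three deviations above library mean, with baseline fluorescence within five deviations of library mean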;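 note: RGS4 expression induced by doxycycline in cells with stable M3 receptor; B-score is computed from the integrated fluorescence ratio over baseline after carbachol; higher B-score means a larger calcium signal and so more RGS4 inhibition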
Target sequence (P49798 whole entry, looked up): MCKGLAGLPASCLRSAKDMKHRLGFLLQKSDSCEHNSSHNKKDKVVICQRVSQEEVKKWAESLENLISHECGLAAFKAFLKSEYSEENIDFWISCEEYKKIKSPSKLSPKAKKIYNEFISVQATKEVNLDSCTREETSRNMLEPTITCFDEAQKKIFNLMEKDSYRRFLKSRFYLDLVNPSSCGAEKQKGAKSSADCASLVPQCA
MrgX1 ant reconf = reconfirmed antagonist of human MrgX1 receptor signaling; shares compounds with MrgX1 antag; MrgX1-HEK293, BAM8-22 calcium flux, Fluo-4; stronger effect = lower value; remaining BAM8-22 calcium response % of control (stronger effect = lower value), % at 10 µM; hit rate 19% among 2,300; AID 602420;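 active = remaining agonist calcium response no higher than 100% minus 3 SD of agonist-only control wells, with starting fluorescence near control levels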;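 note: agonist BAM8-22 given at a near maximal EC90 to ECmax level; peak minus minimum fluorescence divided by baseline after agonist addition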
HEK293 Ca flux = activity in parental HEK293 cells lacking MrgX1 | shares compounds with MrgX1 antag | Fluo-4 calcium fluorescence, FDSS | fluorescence ratio F(max-min)/F0 at 10 µM | hit rate 2% among 4,000;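 active = duplicate-averaged calcium fluorescence ratio at least three times the standard deviation of buffer wells, a nonspecific response in parental cells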
HEK293 Ca counter = activity in parental HEK293 cells without MrgX1. shares compounds with MrgX1 antag. parental HEK293 calcium flux, Fluo-4 fluorescence ratio; stronger effect = higher value. hit rate 0.4% among 4,000. fluorescence ratio F(max-min)/F0 at 10 µM. AID 624114;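 active = calcium fluorescence ratio, averaged over duplicates, at least 3 SD of the buffer-well ratio, meaning a nonspecific response in receptor-free cells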;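 note: untransfected parental HEK293 lacking MrgX1 used as counterscreen for MrgX1 allosteric activators; fluorescence change taken during the second addition on a kinetic imager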
HEK293 Ca cntr2 = activity in parental HEK293 cells lacking MrgX1 receptor. shares compounds with MrgX1 antag. Fluo-4 calcium fluorescence (FDSS); stronger effect = higher value. fluorescence ratio F(max-min)/F0 at 10 µM. hit rate 8.7% among 4,000;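 active = calcium fluorescence ratio at least three times the spread of buffer wells, meaning a non-specific response in parental cells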
Each line names hits and unclear results; the compound was inactive in the other large screens (follow-up assays come after a bar, where shown).

CCc1nnc(SCC(=O)Nc2ccc(N3CCOCC3)cc2)n1C	MrgX1 antag -5.6 | MrgX1 ant reconf inactive | HEK293 Ca flux inactive | HEK293 Ca counter inactive | HEK293 Ca cntr2 inactive
COc1ccc(C(CNC(=O)c2cccc(NS(=O)(=O)c3ccc(Br)cc3)c2)N(C)C)cc1 (configuration not stated)	none
CCOCCCNS(=O)(=O)c1ccccc1	none
COc1ccc(-c2cc(C(=O)Nc3cc(Cl)ccc3O)no2)cc1	none
COC(=O)C1=C(CN2CCSCC2)NC(=O)NC1c1cc(C)ccc1C (configuration not stated)	MrgX1 antag -5.6 | MrgX1 ant reconf inactive | HEK293 Ca flux inactive | HEK293 Ca counter inactive | HEK293 Ca cntr2 inactive
C=CCn1c(SCc2cccc(C#N)c2)nnc1-c1ccccc1O	MrgX1 antag -4.6 | MrgX1 ant reconf inactive | HEK293 Ca flux inactive | HEK293 Ca counter inactive | HEK293 Ca cntr2 inactive
O=C1NCCCc2c1oc1ccc(O)cc21	none
CCc1noc(C)c1C(=O)Nc1ccc(F)c(F)c1F	none
Cc1cc(C)c(C(N)=O)c(NC(=O)Nc2ccccc2Cl)n1	MrgX1 antag -4.6 | MrgX1 ant reconf inactive | HEK293 Ca flux inactive | HEK293 Ca counter inactive | HEK293 Ca cntr2 inactive
Cc1c(Cl)cccc1NC(=S)NCc1ccco1	none
COc1cc2cc3c(N)c(C(=O)Nc4sc(C)c(C)c4C#N)sc3nc2cc1OC	MrgX1 antag -6.22 | MrgX1 ant reconf 74.2% | HEK293 Ca flux inactive | HEK293 Ca counter inactive | HEK293 Ca cntr2 inactive
CC(C)(Cc1cc(CC(C)(C)C(=O)O)cc(C(C)(C)C)c1)C(=O)O	MrgX1 antag -7.5 | MrgX1 ant reconf inactive | HEK293 Ca flux inactive | HEK293 Ca counter inactive | HEK293 Ca cntr2 inactive
CC(C)CC(=O)Nc1ccc(C(=O)CN2C(=O)NC3(CCOc4ccccc43)C2=O)cc1 (configuration not stated)	none
Cc1cc(-c2nnc3n2CCCCC3)c(C)n1-c1ccccc1	MrgX1 antag -4.7 | MrgX1 ant reconf inactive | HEK293 Ca flux inactive | HEK293 Ca counter inactive | HEK293 Ca cntr2 inactive
O=C(N[C@@H](Cc1ccccc1)C(=O)OCC(=O)N1CCOCC1)c1cccs1	none
CC(C)c1ccc(C2NC(=O)CCC2[N+](=O)[O-])cc1 (configuration not stated)	none
Cc1ccc(C)c(S(=O)(=O)N2CCN(C(=O)c3cccnc3)CC2)c1	MrgX1 antag -11 | MrgX1 ant reconf inactive | HEK293 Ca flux inactive | HEK293 Ca counter inactive | HEK293 Ca cntr2 inactive
COc1ccccc1N1CCN(C(=O)CCc2c[nH]c3ccccc23)CC1	none
Cc1ccc(Cc2nc(-c3cccnc3)no2)cc1	MrgX1 antag -4.8 | MrgX1 ant reconf inactive | HEK293 Ca flux inactive | HEK293 Ca counter inactive | HEK293 Ca cntr2 inactive
CC(c1ccccc1C(O)(c1ccccc1)c1ccccc1)N(C)C (configuration not stated)	MrgX1 antag -5.4 | MrgX1 ant reconf inactive | HEK293 Ca flux inactive | HEK293 Ca counter inactive | HEK293 Ca cntr2 inactive
COc1cc(CCC(=O)NCCc2ccc(F)cc2)cc(OC)c1OC	none
COc1ccccc1NC(=O)CSc1nc(N)cc(N)n1	MrgX1 antag -5.5 | MrgX1 ant reconf inactive | HEK293 Ca flux inactive | HEK293 Ca counter inactive | HEK293 Ca cntr2 inactive
CCN=C1SC(C(=O)Nc2cccc(Cl)c2)CC(=O)N1CC (configuration not stated)	none
O=C1/C(=C/c2ccccc2O)SC(=S)N1Cc1cccnc1	none
CN(C)S(=O)(=O)c1cccc(NC(=O)CN2C(=O)C3C4C=CC(C4)C3C2=O)c1 (configuration not stated)	MrgX1 antag -6.8 | MrgX1 ant reconf inactive | HEK293 Ca flux inactive | HEK293 Ca counter inactive | HEK293 Ca cntr2 inactive
Nc1cccnc1Sc1cc(Cl)c(Cl)cc1Cl	MrgX1 antag -6.5 | MrgX1 ant reconf inactive | HEK293 Ca flux inactive | HEK293 Ca counter inactive | HEK293 Ca cntr2 inactive
O=C(c1ccc(S(=O)(=O)Nc2ccccc2F)cc1)N1CCN(c2ccccc2O)CC1	none
O=[N+]([O-])c1cccc(N(CC(O)CN2CCCC2)S(=O)(=O)c2ccccc2)c1 (configuration not stated)	none
COC(=O)c1sc(S(=O)(=O)N2CCCCC2C(=O)O)c(C(=O)OC)c1C (configuration not stated)	MrgX1 antag -5.4 | MrgX1 ant reconf inactive | HEK293 Ca flux inactive | HEK293 Ca counter inactive | HEK293 Ca cntr2 inactive
O=C(O)CCN1C(=O)NC2(CCCC2)C1=O	MrgX1 antag -7.3 | MrgX1 ant reconf inactive | HEK293 Ca flux inactive | HEK293 Ca counter inactive | HEK293 Ca cntr2 inactive
O=C(CSc1nnc(-c2ccccc2)n1Cc1ccccc1)N1CCOCC1	none
CCC1=NN2C(=N)/C(=C/c3ccc(OS(=O)(=O)c4ccccc4)c(OC)c3)C(=O)N=C2S1	none
CN(CC(=O)NCc1ccncc1)S(=O)(=O)c1ccc2ccccc2c1	none
O=C(NCCc1ccccc1)C1CCN(S(=O)(=O)N2CCC3(CC2)OCCO3)CC1	MrgX1 antag -6.01 | MrgX1 ant reconf inactive | HEK293 Ca flux inactive | HEK293 Ca counter inactive | HEK293 Ca cntr2 inactive
Cc1cn2nc(N)c3ccccc3c2n1	none (no result: RGS4 act, RGS4 block)
N#Cc1cc(-c2ccccc2)nnc1Sc1ccccc1	MrgX1 antag -4.9 | MrgX1 ant reconf 79% | HEK293 Ca flux inactive | HEK293 Ca counter inactive | HEK293 Ca cntr2 inactive
CCn1c2ccccc2c2c3ncc4cccn4c3ccc21	MrgX1 antag -5.8 | MrgX1 ant reconf 78% | HEK293 Ca flux inactive | HEK293 Ca counter inactive | HEK293 Ca cntr2 inactive
COC(=O)CCc1c(C)c(C(=O)c2ccc(F)cc2)c2ccccn12	MrgX1 antag -5.7 | MrgX1 ant reconf inactive | HEK293 Ca flux inactive | HEK293 Ca counter inactive | HEK293 Ca cntr2 inactive
CC(=O)NC(Cc1ccccc1)C(=O)OCC(=O)c1ccccc1 (configuration not stated)	none
COCCCN1C(=O)c2[nH]nc(-c3ccccc3O)c2C1c1ccc(Cl)cc1 (configuration not stated)	MrgX1 antag -4.8 | MrgX1 ant reconf inactive | HEK293 Ca flux inactive | HEK293 Ca counter inactive | HEK293 Ca cntr2 inactive
O=C1Nc2ccccc2N(O)N1c1ccc(Cl)cc1	none
